Assay [1] relates to CCRF-CEM. Kind of assay: (§1) Inhibitory activity against the HIV-1 in CEM cells. The format is functional, cell-based. Conditions: Homo sapiens; call rule not given here. In short, it runs like this:
(§2)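 HIV-1-induced cytopathicity in CEM 4 or MT-4 cell cultures was assessed by counting viable cells after MTT (3-(4,5-dimethylthiazol-2-yl)-2,5-diphenyltetrazolium bromide) staining. IC50 is the concentration that inhibits cytopathicity by 50%. For routine testing, the highest concentration was generally 3 µM, because solubility was limited above 10 µM.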

Assay [2] relates to Human immunodeficiency virus 1. As to the kind of experiment: Inhibitory activity tested against the HIV-1 in CEM cells. Conditions: Human immunodeficiency virus 1, CCRF-CEM. Format: functional, organism-based. In short, it runs like this: as §2
The subject of assay [3] is Human immunodeficiency virus 1. As to the kind of experiment: Inhibitory activity tested against the HIV-1 in MT-4 cells. Format: functional, organism-based. Particulars: Human immunodeficiency virus 1, MT4. Put shortly: as §2
Assay [4] deals with CCRF-CEM. Kind of assay: Inhibitory Activity against the HIV-1 in CEM cells. The format is functional, Homo sapiens. Put shortly:
as §2

Assay [5] relates to CCRF-CEM. As to the kind of experiment: Inhibitory activity against the HIV-1 in CEM cells; NA= Not active. Format: functional, cell-based, Homo sapiens. Put shortly:
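HIV-1-induced cytopathicity assay in CEM 4 cells. Viable cells were counted after MTT (3-(4,5-dimethylthiazol-2-yl)-2,5-diphenyltetrazolium bromide) staining. IC50 is the concentration that inhibits viral cytopathicity by 50%. For routine testing the top concentration was generally 3 µM, because solubility was limited above 10 µM.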

For assay [6], the system named is CCRF-CEM. The assay is described as §1. The format is functional, Homo sapiens. In short, it runs like this:
as §2

Assay [7] relates to CCRF-CEM. Kind of assay: Inhibitory activity against the HIV-1 in CEM cells at 1 uM concentration. The format is functional. Conditions: Homo sapiens.
Assay [8] relates to MT4. As to the kind of experiment: Inhibitory activity against the HIV-1 in MT-4 cells. The format is functional, cell-based. Conditions: Homo sapiens. Put shortly:
as §2

pIC50: −log10 of the molar value.

The term pIC50 denotes −log10 of the IC50, conventionally taken in molar units. A lower pIC50 goes with a large IC50. For orientation: Inhibition means how much of the control response was suppressed. Low values mean a response near the control, high ones a response far below the control. A word on the inhibition: it is how much of the control response was suppressed. Higher therefore signals a strong effect.

For the compound `C=C(C)[C@@H]1CC[C@]2(C(=O)NCCCC(=O)NCCCCCC(=O)O)CC[C@]3(C)[C@H](CCC4[C@@]5(C)CC[C@H](O)C(C)(C)[C@@H]5CC[C@]43C)[C@@H]12` (stereo partly drawn), the pIC50 in assay [1] was 5.26.

For the compound `C=C(C)[C@@H]1CC[C@]2(C(=O)NCCCCCCCC(=O)NCCCC(=O)O)CC[C@]3(C)[C@H](CCC4[C@@]5(C)CC[C@H](O)C(C)(C)[C@@H]5CC[C@]43C)[C@@H]12` (stereo partly drawn), the pIC50 in assay [2] is 7.36; in assay [3], 6.89.

The compound `C=C(C)[C@@H]1CC[C@]2(C(=O)NCCCCCCCCCCCCC(=O)O)CC[C@]3(C)[C@H](CCC4[C@@]5(C)CC[C@H](O)C(C)(C)[C@@H]5CC[C@]43C)[C@@H]12` (stereo partly drawn) returned an Inhibition in assay [4] of 35%.

In assay [4], `C=C(C)[C@@H]1CC[C@]2(C(=O)NCC(=O)NCCCCCCCC(=O)O)CC[C@]3(C)[C@H](CCC4[C@@]5(C)CC[C@H](O)C(C)(C)[C@@H]5CC[C@]43C)[C@@H]12` (stereo partly drawn) came in with an Inhibition of 30%.

Regarding `C=C(C)[C@@H]1CC[C@]2(C(=O)NCCCCCCC(=O)NCCC(=O)O)CC[C@]3(C)[C@H](CCC4[C@@]5(C)CC[C@H](O)C(C)(C)[C@@H]5CC[C@]43C)[C@@H]12` (stereo partly drawn), the pIC50 in assay [1] was 5.35.

For `C=C(C)[C@@H]1CC[C@]2(C(=O)NCCCCCC(=O)NCCCC(=O)O)CC[C@]3(C)[C@H](CCC4[C@@]5(C)CC[C@H](O)C(C)(C)[C@@H]5CC[C@]43C)[C@@H]12` (stereo partly drawn), in assay [1], the pIC50 was 5.52.

Take `C=C(C)[C@@H]1CC[C@]2(C(=O)NCCCC(=O)O)CC[C@]3(C)[C@H](CCC4[C@@]5(C)CC[C@H](O)C(C)(C)[C@@H]5CC[C@]43C)[C@@H]12` (stereo partly drawn): the IC50 result in assay [5] is “Not Active”.

Turning to `C=C(C)[C@@H]1CC[C@]2(C(=O)NCCCCC(=O)NCCCCC(=O)O)CC[C@]3(C)[C@H](CCC4[C@@]5(C)CC[C@H](O)C(C)(C)[C@@H]5CC[C@]43C)[C@@H]12` (stereo partly drawn), the pIC50 in assay [1] is 5.35.

For `C=C(C)[C@@H]1CC[C@]2(C(=O)NCCC(=O)O)CC[C@]3(C)[C@H](CC[C@@H]4[C@@]5(C)CC[C@H](O)C(C)(C)[C@@H]5CC[C@]43C)[C@@H]12`, the IC50 result in assay [5] is on record as “Not Active”.

Regarding `C=C(C)[C@@H]1CC[C@]2(C(=O)NCCC(=O)NCCCCCCC(=O)O)CC[C@]3(C)[C@H](CCC4[C@@]5(C)CC[C@H](O)C(C)(C)[C@@H]5CC[C@]43C)[C@@H]12` (stereo partly drawn), in assay [6], the Inhibition is 20%.

Regarding `C=C(C)[C@@H]1CC[C@]2(C(=O)NCC(=O)O)CC[C@]3(C)[C@H](CCC4[C@@]5(C)CC[C@H](O)C(C)(C)[C@@H]5CC[C@]43C)[C@@H]12` (stereo partly drawn), in assay [5], the IC50 result is recorded as “Not Active”.

`C=C(C)[C@@H]1CC[C@]2(C(=O)NCCCCC(=O)O)CC[C@]3(C)[C@H](CC[C@@H]4[C@@]5(C)CC[C@H](O)C(C)(C)[C@@H]5CC[C@]43C)[C@@H]12` displayed an inhibition at 1 µM in assay [7] of 46%.

Turning to `C=C(C)[C@@H]1CC[C@]2(C(=O)NCCCCCC(=O)O)CC[C@]3(C)[C@H](CC[C@@H]4[C@@]5(C)CC[C@H](O)C(C)(C)[C@@H]5CC[C@]43C)[C@@H]12`, the values for the pIC50 in assay [8] and in assay [1] were 5.62 and 5.64, respectively.

Take `C=C(C)[C@@H]1CC[C@]2(C(=O)NCCCCCCC(=O)O)CC[C@]3(C)[C@H](CC[C@@H]4[C@@]5(C)CC[C@H](O)C(C)(C)[C@@H]5CC[C@]43C)[C@@H]12`: the pIC50 was 5.37 in assay [3] and 4.92 in assay [1].

For the compound `Cc1ccnc2c1NC(=O)c1cccnc1N2C1CC1` [NEVIRAPINE], the pIC50 in assay [1] was 7.08.

For the origin of these results see ChEMBL document CHEMBL1129508, “Betulinic acid derivatives: a new class of specific inhibitors of human immunodeficiency virus type 1 entry” (J Med Chem, 1996).
